The values below come from ChEMBL document CHEMBL2385050 (J Med Chem, 2013).

The IC50 is the concentration at which inhibition is half-maximal. One may read the Cmax as the maximum level reached in the sampled fluid or tissue. By Tmax is commonly meant the time from dosing to the highest level. One may read the CL/F as clearance divided by bioavailability, as obtained after extravascular dosing. As a reminder, the EC50 is the concentration at which the effect is half-maximal. Usually AUC(0-t) stands for the area under the concentration-time curve up to a stated or last time point. The inhibition is how much of the control response was suppressed.

For data set [1], the target named is T1, Estrogen receptor (Homo sapiens) (UniProt P03372).
T1 sequence (whole entry): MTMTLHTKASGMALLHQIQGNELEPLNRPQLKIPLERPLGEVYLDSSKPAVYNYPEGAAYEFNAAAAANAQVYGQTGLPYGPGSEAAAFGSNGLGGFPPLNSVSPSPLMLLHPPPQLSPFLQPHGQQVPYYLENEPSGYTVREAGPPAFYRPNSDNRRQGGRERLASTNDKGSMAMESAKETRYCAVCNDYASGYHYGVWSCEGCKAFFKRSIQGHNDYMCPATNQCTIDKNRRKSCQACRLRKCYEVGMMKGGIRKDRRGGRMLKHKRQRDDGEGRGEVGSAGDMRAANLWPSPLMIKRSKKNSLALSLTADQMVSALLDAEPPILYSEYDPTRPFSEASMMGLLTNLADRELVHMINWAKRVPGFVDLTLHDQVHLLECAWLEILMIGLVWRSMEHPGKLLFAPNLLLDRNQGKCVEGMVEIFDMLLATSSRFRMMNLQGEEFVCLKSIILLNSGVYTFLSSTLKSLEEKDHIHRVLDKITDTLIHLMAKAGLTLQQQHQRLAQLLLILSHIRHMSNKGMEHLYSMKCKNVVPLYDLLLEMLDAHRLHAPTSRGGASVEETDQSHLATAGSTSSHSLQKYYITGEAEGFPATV
The experiment in a line: Displacement of fluorescent ES2 from human recombinant ERalpha at 100 uM after 2 hrs by fluorimetric analysis relative to control. The method, boiled down:
(§1)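 Fluorescence polarization competition with fluorescent estrogen ligand ES2 (9 nM) and recombinant human ER-α (30 nM) or ER-β (20 nM). Buffer: 100 mM potassium phosphate, 100 μg/mL BGG, 0.02% NaN3. Samples in methanol or methanol/dichloromethane; 2 h incubation protected from light. Read at Ex/Em 485/530 nm. Result is % polarization remaining vs vehicle control; mean of at least three experiments.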

Data set [2] concerns the target Estrogen receptor beta (Homo sapiens) (UniProt Q92731). The experiment in a line: Displacement of fluorescent ES2 from human recombinant ERbeta at 100 uM after 2 hrs by fluorimetric analysis relative to control. In short, it runs like this: as §1
For data set [3], the target named is T2, Aromatase (Homo sapiens, UniProt P11511).
T2 sequence (P11511 whole entry): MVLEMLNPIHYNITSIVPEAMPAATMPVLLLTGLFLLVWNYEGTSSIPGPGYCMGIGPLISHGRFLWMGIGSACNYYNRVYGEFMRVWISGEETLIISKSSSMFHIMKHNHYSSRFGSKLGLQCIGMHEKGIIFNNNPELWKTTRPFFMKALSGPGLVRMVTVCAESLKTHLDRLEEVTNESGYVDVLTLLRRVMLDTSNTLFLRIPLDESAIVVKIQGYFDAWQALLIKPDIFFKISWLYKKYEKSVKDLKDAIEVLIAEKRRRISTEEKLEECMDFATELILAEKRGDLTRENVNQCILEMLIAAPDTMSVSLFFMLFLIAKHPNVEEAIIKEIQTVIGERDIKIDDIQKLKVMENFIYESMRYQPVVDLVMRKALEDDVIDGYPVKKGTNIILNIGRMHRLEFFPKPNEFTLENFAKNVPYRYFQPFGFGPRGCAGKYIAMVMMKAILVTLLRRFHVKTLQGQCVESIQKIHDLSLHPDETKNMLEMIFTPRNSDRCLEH
Kind of data set: Inhibition of human recombinant microsomal aromatase-mediated 7-methoxy-4-trifluoromethylcoumarin conversion to 7-hydroxytrifluoromethylcoumarin preincubated for 10 mins measured after 30 mins by fluorescence assay. In short, it runs like this: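 Recombinant human CYP19 with MFC substrate in 0.1 M potassium phosphate pH 7.4; samples in methanol or methanol/dichloromethane, prewarmed 10 min at 37 °C with NADPH-generating cofactor mix (NADP+, MgCl2, glucose-6-phosphate, G6PDH), then 30 min reaction, stopped with 0.1 M Tris base in acetonitrile.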

Data set [4] deals with T2, Aromatase. Kind of data set: Inhibition of human recombinant placental aromatase. In short, it runs like this: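 Recombinant human aromatase (CYP19) in microsomal incubations with fluorogenic substrate MFC, read as conversion to HFC. Compounds in methanol or methanol/dichloromethane, prewarmed 10 min at 37 °C with NADPH-regenerating mix, then enzyme/substrate in 0.1 M potassium phosphate pH 7.4 added. Activity given as % of vehicle control.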

Data set [5] relates to Mus musculus. The experiment in a line: Cmax in NOD/SCID mouse at 100 mg/kg, po by LC-MS-MS analysis. In kind it is ADME, organism-based. Further details: dose 100 mg/kg, route oral. The note with it: in vivo. The method, boiled down: (§2)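 Mixed E,Z material (E:Z 45:55 by LC-MS-MS), 100 mg/kg single oral gavage, 10-week-old female NOD/SCID mice. Each mouse bled once by tail vein (n = 3 per time point), sampling up to 24 h. Plasma E and Z isomers quantified by LC-MS-MS. Parameters are from mean plasma concentrations (n = 3).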

In data set [6] the test system is Mus musculus. Kind of data set: Tmax in NOD/SCID mouse at 100 mg/kg, po by LC-MS-MS analysis. In kind it is ADME, organism-based. Further details: dose 100 mg/kg, route oral. The note with it: in vivo. In short, it runs like this: as §2
The subject of data set [7] is Mus musculus. The experiment in a line: Half life in NOD/SCID mouse at 100 mg/kg, po by LC-MS-MS analysis. The note with it: in vivo. In kind it is ADME, organism-based. Further details: dose 100 mg/kg, route oral. In short, it runs like this:
as §2

Data set [8] in a line: Apparent volume of distribution during terminal phase in NOD/SCID mouse at 100 mg/kg, po by LC-MS-MS analysis. In kind it is ADME, organism-based. Further details: dose 100 mg/kg, route oral. The note with it: in vivo, read-out: Vz/F. In short, it runs like this:
as §2

Data set [9] is described as follows: Apparent oral clearance in NOD/SCID mouse at 100 mg/kg, po by LC-MS-MS analysis. The format is ADME, organism-based. Further details: dose 100 mg/kg, route oral. The note with it: in vivo. In short, it runs like this:
as §2

Another data set concerns the target T3, Estrogen receptor (Homo sapiens, UniProt P03372).
T3 sequence (P03372 whole entry): T1 sequence (whole entry)
The experiment in a line: Displacement of fluorescent ES2 from human recombinant ERalpha after 2 hrs by fluorimetric analysis.

The nature of data set [10]: (§3) AUClast in NOD/SCID mouse at 100 mg/kg, po by LC-MS-MS analysis. The format is ADME, organism-based, Plasma. Further details: time 0 - last, dose 100 mg/kg, route oral. The note with it: NOD/SCID, plasma. In short, it runs like this: as §2
In data set [11] the test system is Mus musculus. Kind of data set: Clast in NOD/SCID mouse at 100 mg/kg, po by LC-MS-MS analysis. In kind it is ADME, organism-based. Further details: dose 100 mg/kg, route oral. The note with it: in vivo. The method, boiled down: as §2
The subject of data set [12] is Mus musculus. The data set is described as §3. In kind it is ADME, organism-based, Plasma. Further details: time 0 - last, dose 100 mg/kg, route oral. The note with it: in vivo. In short, it runs like this: as §2
For data set [13], the target named is T2, Aromatase. Kind of data set: Inhibition of human recombinant microsomal aromatase-mediated 7-methoxy-4-trifluoromethylcoumarin conversion to 7-hydroxytrifluoromethylcoumarin at 50 uM preincubated for 10 mins measured after 30 mins by fluorescence assay relative to control. The note with it: probe 7-methoxy-4-trifluoromethylcoumarin. The method, boiled down:
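Recombinant human CYP19 microsomal incubation, linear-range conditions. Samples in methanol or methanol/dichloromethane, prewarmed 10 min at 37 °C with NADPH-regenerating cofactor mix. Enzyme and MFC substrate added in 0.1 M potassium phosphate pH 7.4; 30 min reaction; stopped with Tris base in acetonitrile. HFC read at Ex/Em 409/530 nm against a standard curve. Result is % activity remaining vs vehicle; mean of at least three experiments.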

Sequence of Estrogen receptor beta (Homo sapiens) (Q92731 whole entry): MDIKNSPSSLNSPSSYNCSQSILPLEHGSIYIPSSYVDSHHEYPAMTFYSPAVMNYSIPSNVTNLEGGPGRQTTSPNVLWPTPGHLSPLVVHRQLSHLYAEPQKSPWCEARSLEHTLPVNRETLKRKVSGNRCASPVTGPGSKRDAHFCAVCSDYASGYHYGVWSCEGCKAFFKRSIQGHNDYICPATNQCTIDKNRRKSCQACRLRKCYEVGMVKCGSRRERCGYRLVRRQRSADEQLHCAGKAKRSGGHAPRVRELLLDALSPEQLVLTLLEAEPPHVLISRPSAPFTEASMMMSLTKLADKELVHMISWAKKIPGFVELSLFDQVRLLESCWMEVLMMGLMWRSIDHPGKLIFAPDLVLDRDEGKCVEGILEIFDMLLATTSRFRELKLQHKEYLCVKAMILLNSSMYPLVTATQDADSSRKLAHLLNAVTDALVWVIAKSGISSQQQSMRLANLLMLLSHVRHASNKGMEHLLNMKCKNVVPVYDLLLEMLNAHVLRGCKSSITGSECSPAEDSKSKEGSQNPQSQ

Take `CCC(=C(c1ccc(O)cc1)c1ccc(O)cc1)c1ccccc1`: in data set [1], the Activity stood at 80%.
Take `CC/C(=C(\c1ccc(O)cc1)c1ccc(OCC(N)=O)cc1)c1ccccc1`: the Activity in [1] came out at 57%; in data set [2] it was 71%. In addition, the IC50 on Aromatase [3] came to 9.26 µM.
Consider `CCC(=C(c1ccc(O)cc1)c1ccc(OCCN(C)C)cc1)c1ccccc1`, for which, at Aromatase [4], the IC50 came to 530 µM.
In the data set on Mus musculus [5], `CC/C(=C(\c1ccc(O)cc1)c1ccc(OCCN)cc1)c1ccccc1` displayed a maximum concentration (Cmax) of 2.1 µg/mL. In addition, the Tmax in the data set on Mus musculus [6] worked out at 1 h. The t1/2 in the data set with Mus musculus [7] was determined as 22.7 h. Further, in data set [8], the Vd/F was found to be 0.5 L. In addition, the apparent clearance (CL/F) in [9] is 0.267 mL/min. In addition, the EC50 on Estrogen receptor came out at 17 nM. Moreover, the AUC(0-t) in [10] turned out to be 35100 ng·h/mL. The same compound registered a Clast in the data set on Mus musculus [11] of 0.9 µg/mL.
`CC/C(=C(/c1ccc(O)cc1)c1ccc(OCCN)cc1)c1ccccc1`: the Cmax in the data set with Mus musculus [5] amounted to 0.7 µg/mL. The time to peak (Tmax) in the data set on Mus musculus [6] is 2 h. Besides, in the data set with Mus musculus [7], the t1/2 turned out to be 21.4 h. For the same compound, the Vd/F in data set [8] is 2.8 L. Further, the apparent clearance (CL/F) in data set [9] was 1.52 mL/min. Also, the EC50 at Estrogen receptor was 58.7 nM. In addition, the AUClast in the data set on Mus musculus [12] is 5.8 µg·h/mL. This compound had a Clast in the data set on Mus musculus [11] of 0.1 µg/mL.
As for `CC/C(=C(/c1ccc(O)cc1)c1ccc(OC(=O)C(C)(C)C)cc1)c1ccccc1`, the Activity in data set [1] and in data set [2] was 68% each time. The inhibition at 0.5 h, 50 µM at Aromatase [13] came out at 8%.
With `CC/C(=C(\c1ccc(O)cc1)c1ccc(OCCNC)cc1)c1ccccc1` (mixture of isomers) [ENDOXIFEN], the half-maximal inhibitory concentration (IC50) on Aromatase [4] came to 6 µM.
In the case of `CC/C(=C(/c1ccc(OCC(N)=O)cc1)c1ccc(OC(=O)C(C)(C)C)cc1)c1ccccc1`, the Activity was found to be 56% in [1] and 45% in data set [2]. Besides, at Aromatase [13], the inhibition at 0.5 h, 50 µM was 0%.
